Measurements taken from ChEMBL document CHEMBL1144540, “Analgesic agents without gastric damage: design and synthesis of structurally simple benzenesulfonanilide-type cyclooxygenase-1-selective inhibitors” (Bioorg Med Chem, 2007).
pIC50: −log10 of the molar value. Activity calls are given as the source filed them. The calls are words filed in the database; no cut-off is given here.

Test system: Rattus norvegicus
Experiment: Effect on gastric damage in rat assessed as induction of gastric ulcer at 30 mg/kg, po after 5 hrs
Type: functional, organism-based
Design: dose 30 mg/kg
Conditions: Stomach
In short: (§1)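 Male rats, 170–200 g, given a single oral dose in 0.5% CMC vehicle (n = 3–5 per group). Ulcer lengths were measured in millimetres and summed to give an overall gastric damage score per rat. Data are means with SEM.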

Compound	Activity
CC(=O)Oc1ccccc1C(=O)O	Active

Test system: Rattus norvegicus
Experiment: Effect on gastric damage in rat assessed as induction of gastric ulcer at 10 mg/kg, po after 5 hrs
Type: functional, organism-based
Design: dose 10 mg/kg
Conditions: Stomach
In short: as §1

Compound	Activity
COc1ccc2c(c1)c(CC(=O)O)c(C)n2C(=O)c1ccc(Cl)cc1	Active

Biological target: T1, Prostaglandin G/H synthase 1 (Ovis aries) (UniProt P05979)
T1 sequence (whole entry): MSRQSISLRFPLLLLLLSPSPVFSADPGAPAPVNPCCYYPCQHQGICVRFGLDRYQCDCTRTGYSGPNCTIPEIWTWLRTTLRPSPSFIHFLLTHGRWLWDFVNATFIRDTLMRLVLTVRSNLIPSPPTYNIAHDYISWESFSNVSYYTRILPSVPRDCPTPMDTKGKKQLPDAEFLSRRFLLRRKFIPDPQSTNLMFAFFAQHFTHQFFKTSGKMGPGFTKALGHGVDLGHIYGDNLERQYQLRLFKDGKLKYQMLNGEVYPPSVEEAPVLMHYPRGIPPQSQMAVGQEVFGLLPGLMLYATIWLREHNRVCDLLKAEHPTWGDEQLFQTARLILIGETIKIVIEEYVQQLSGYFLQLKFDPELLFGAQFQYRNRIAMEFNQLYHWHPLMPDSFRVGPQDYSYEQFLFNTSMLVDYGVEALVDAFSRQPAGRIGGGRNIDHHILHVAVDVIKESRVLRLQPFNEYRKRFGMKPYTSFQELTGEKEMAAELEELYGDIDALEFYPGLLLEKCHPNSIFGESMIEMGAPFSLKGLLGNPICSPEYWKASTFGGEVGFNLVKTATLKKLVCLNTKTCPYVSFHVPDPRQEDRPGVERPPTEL
Experiment: Inhibition of ovine COX1 at 100 uM
Conditions: not given
In short: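 Colorimetric ovine COX inhibitor screening kit, run per the supplier's protocol. […] Each experiment was run at least twice and the mean was reported.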

Compound	inhibition [%]
COc1ccc(N(C)S(=O)(=O)c2ccc(N)cc2)cc1	6
COc1cc(N)ccc1N(C)S(=O)(=O)c1ccc(Cl)cc1	73
CN(c1ccc(Br)cc1)S(=O)(=O)c1ccc(N)cc1	21
O=C(O)c1ccc(S(=O)(=O)Nc2ccccc2)cc1	11
O=[N+]([O-])c1ccc(S(=O)(=O)Nc2ccccc2)cc1	0
Cc1ccc(N(C)S(=O)(=O)c2ccc(N)cc2)cc1	21
Nc1ccc(S(=O)(=O)Nc2cc(C(F)(F)F)cc(C(F)(F)F)c2)cc1	30
CN(c1ccc(C(F)(F)F)cc1)S(=O)(=O)c1ccc(N)cc1	9
CN(c1ccc(I)cc1)S(=O)(=O)c1ccc(N)cc1	18
Nc1ccc(S(=O)(=O)Nc2ccccc2Cl)cc1	53
O=C(O)c1ccc(S(=O)(=O)Nc2ccc(C(F)(F)F)cc2)cc1	0
Cc1cccc(NS(=O)(=O)c2ccc([N+](=O)[O-])cc2)c1	3
O=[N+]([O-])c1ccc(S(=O)(=O)Nc2cc(C(F)(F)F)cc(C(F)(F)F)c2)cc1	19
CS(=O)(=O)Nc1ccc(S(=O)(=O)Nc2cc(C(F)(F)F)cc(C(F)(F)F)c2)cc1	0
Nc1ccc(S(=O)(=O)Nc2cccc(Cl)c2)cc1	18
Cc1cc(C)cc(NS(=O)(=O)c2ccc([N+](=O)[O-])cc2)c1	0
Nc1ccc(S(=O)(=O)Nc2ccccc2)cc1	0
COc1cc(N)ccc1NS(=O)(=O)c1ccc(Cl)cc1	1
Nc1ccc(S(=O)(=O)Nc2ccc(F)cc2)cc1	15
CN(c1ccc(Cl)cc1)S(=O)(=O)c1cccc(N)c1	39
O=[N+]([O-])c1ccc(S(=O)(=O)Nc2ccc(C(F)(F)F)cc2)cc1	1
Nc1ccc(S(=O)(=O)Nc2ccc(Br)cc2)cc1	23

Further lines, results first:

inhibition [%]	Compound
8	Cc1cccc(NS(=O)(=O)c2ccc(N)cc2)c1
5	Cc1ccccc1NS(=O)(=O)c1ccc(N)cc1
13	Cc1cc(C)cc(NS(=O)(=O)c2ccc(N)cc2)c1
44	Cc1ccc(NS(=O)(=O)c2ccc([N+](=O)[O-])cc2)cc1
78	CN(c1ccc(Cl)cc1)S(=O)(=O)c1ccc(N)cc1
0	CCCN(c1ccc(Cl)cc1)S(=O)(=O)c1ccc(N)cc1
0	Cc1ccccc1NS(=O)(=O)c1ccc(NS(C)(=O)=O)cc1
77	Cc1cc(N)ccc1N(C)S(=O)(=O)c1ccc(Cl)cc1
8	COc1ccc(NS(=O)(=O)c2ccc(NS(C)(=O)=O)cc2)cc1
12	Cc1ccc(NS(=O)(=O)c2ccc(NS(C)(=O)=O)cc2)cc1
0	Cc1cccc(NS(=O)(=O)c2ccc(C(=O)O)cc2)c1
0	CS(=O)(=O)Nc1ccc(S(=O)(=O)Nc2ccccc2)cc1
10	CCN(c1ccc(Cl)cc1)S(=O)(=O)c1ccc(N)cc1
8	CS(=O)(=O)Nc1ccc(S(=O)(=O)Nc2ccc(C(F)(F)F)cc2)cc1
0	Cc1cc(C)cc(NS(=O)(=O)c2ccc(NS(C)(=O)=O)cc2)c1
3	COc1ccc(NS(=O)(=O)c2ccc(C(=O)O)cc2)cc1
0	CN(c1ccc(F)cc1)S(=O)(=O)c1ccc(N)cc1

inhibition [%]	Compound
14	Nc1ccc(S(=O)(=O)Nc2ccc(C(F)(F)F)cc2)cc1
70	Nc1ccc(S(=O)(=O)Nc2ccc(Cl)cc2)cc1
6	Nc1ccc(S(=O)(=O)Nc2ccc(Cl)cc2Cl)cc1
68	CN(c1ccc(N)cc1)S(=O)(=O)c1ccc(Cl)cc1
48	CN(c1ccccc1)S(=O)(=O)c1ccc(N)cc1
3	Nc1ccc(NS(=O)(=O)c2ccc(Cl)cc2)cc1
11	CS(=O)(=O)Nc1ccc(S(=O)(=O)Nc2ccc(Cl)cc2)cc1
7	Nc1ccc(NS(=O)(=O)c2ccc(Cl)cc2)c(C(F)(F)F)c1
18	Nc1ccc(S(=O)(=O)Nc2ccc(I)cc2)cc1
7	Cc1cc(N)ccc1NS(=O)(=O)c1ccc(Cl)cc1
0	Cc1ccccc1NS(=O)(=O)c1ccc([N+](=O)[O-])cc1
52	Cc1ccc(NS(=O)(=O)c2ccc(N)cc2)cc1
21	Cc1ccccc1NS(=O)(=O)c1ccc(C(=O)O)cc1
0	COc1ccc(NS(=O)(=O)c2ccc([N+](=O)[O-])cc2)cc1
6	O=[N+]([O-])c1ccc(S(=O)(=O)Nc2ccc(Cl)cc2)cc1
3	Cc1cccc(NS(=O)(=O)c2ccc(NS(C)(=O)=O)cc2)c1
25	O=C(O)c1ccc(S(=O)(=O)Nc2cc(C(F)(F)F)cc(C(F)(F)F)c2)cc1

Biological target: T2, Prostaglandin G/H synthase 1 (Ovis aries, UniProt P05979)
T2 sequence (P05979 whole entry): T1 sequence (whole entry)
Experiment: Inhibition of ovine COX1
Conditions: not given
In short: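 Colorimetric ovine COX inhibitor screening kit, run per the supplier's protocol. Each experiment was run at least twice and the mean was reported.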

pIC50	Compound
4.70	COc1cc(N)ccc1N(C)S(=O)(=O)c1ccc(Cl)cc1
5.49	CN(c1ccc(Cl)cc1)S(=O)(=O)c1ccc(N)cc1
4.59	Cc1cc(N)ccc1N(C)S(=O)(=O)c1ccc(Cl)cc1
4.92	Nc1ccc(S(=O)(=O)Nc2ccc(Cl)cc2)cc1
5.04	CN(c1ccc(N)cc1)S(=O)(=O)c1ccc(Cl)cc1
